Laboratory results taken from ChEMBL document CHEMBL5385966, “Synthesis and biological evaluation of new naphthalimide-thiourea derivatives as potent antimicrobial agents active against multidrug-resistant Staphylococcus aureus and Mycobacterium tuberculosis” (RSC Med Chem, 2024).
In brackets after ≈: the same amount, converted by molar mass. Activity calls are given as the source filed them. No cut-off for these calls is given here.

What was measured:
Acinetobacter baumannii = assay: Antibacterial activity against Acinetobacter baumannii BAA 1605 assessed as bacterial growth inhibition incubated for 16 to 18 hrs by CLSI based antibiotic susceptibility testing method; type: functional, organism-based; conditions: time 16-18 hrs
In short: (§1)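 Broth microdilution in cation-adjusted Mueller-Hinton broth. Compounds were tested at […], with levofloxacin as reference and medium-only controls. Plates were incubated at 37 °C for 16-18 h. MIC was the lowest concentration with no visible growth; three independent determinations, each in duplicate.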

Escherichia coli = assay: Antibacterial activity against Escherichia coli ATCC 25922 assessed as bacterial growth inhibition incubated for 16 to 18 hrs by CLSI based antibiotic susceptibility testing method; type: functional, organism-based; conditions: time 16-18 hrs; in short: as §1
Staphylococcus aureus = assay: Antibacterial activity against Staphylococcus aureus ATCC 29213 assessed as bacterial growth inhibition incubated for 16 to 18 hrs by CLSI based antibiotic susceptibility testing method; type: functional; conditions: time 16-18 hrs; in short: as §1
Pseudomonas aeruginosa = assay: Antibacterial activity against Pseudomonas aeruginosa ATCC 27853 assessed as bacterial growth inhibition incubated for 16 to 18 hrs by CLSI based antibiotic susceptibility testing method; type: functional, organism-based; conditions: time 16-18 hrs; in short: as §1
[1] = tested on: Mycolicibacterium fortuitum; assay: Antimycobacterial activity against Mycobacterium fortuitum ATCC 6841 assessed as bacterial growth inhibition incubated for 72 hrs by resazurin dye based broth microdilution method; type: functional, organism-based
In short: (§2)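 Broth microdilution in Middlebrook 7H9 with 10% ADC-Tween-80 (0.2% glycerol, 0.05% Tween-80), inoculum ~10⁶ cfu/mL. Compounds came from 10 mg/mL DMSO stocks and were tested as two-fold serial dilutions at 37 °C, 7 days for M. tuberculosis H37Rv and 72 h for NTM. Growth was read visually with PrestoBlue resazurin dye; MIC was the lowest concentration preventing growth. Triplicate determinations, each in duplicate.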

Mycobacteroides chelonae = assay: Antimycobacterial activity against Mycobacteroides chelonae ATCC 35752 assessed as bacterial growth inhibition incubated for 72 hrs by resazurin dye based broth microdilution method; type: functional, organism-based; in short: as §2
[2] = tested on: Mycobacterium tuberculosis; assay: Antimycobacterial activity against Mycobacterium tuberculosis H37Rv ATCC 27294 assessed as bacterial growth inhibition incubated for 7 days by resazurin dye based broth microdilution method; type: functional; conditions: H37Rv ATCC 27294, 168 h, time 7 day; in short: as §2
[3] = tested on: Mycobacteroides abscessus; assay: Antimycobacterial activity against Mycobacterium abscessus ATCC 19977 assessed as bacterial growth inhibition incubated for 72 hrs by resazurin dye based broth microdilution method; type: functional, organism-based; in short: as §2
Klebsiella pneumoniae = assay: Antibacterial activity against Klebsiella pneumoniae BAA 1705 assessed as bacterial growth inhibition incubated for 16 to 18 hrs by CLSI based antibiotic susceptibility testing method; type: functional, organism-based; conditions: time 16-18 hrs; in short: as §1

Row | Compound | growth inhibition (GI) (Acinetobacter baumannii) | growth inhibition (GI) (Escherichia coli) | MIC (Staphylococcus aureus) [µg/mL] | growth inhibition (GI) (Pseudomonas aeruginosa) | growth inhibition (GI) [1] | growth inhibition (GI) (Mycobacteroides chelonae) | MIC [2] [µg/mL] | growth inhibition (GI) [3] | growth inhibition (GI) (Klebsiella pneumoniae)
1 | O=C(CN1C(=O)c2cccc3cccc(c23)C1=O)N1CCN(C(=S)Nc2ccc(Cl)cc2)CC1 | inactive | inactive | > 64 | inactive | inactive | inactive | 8 (≈ 16.2 µM) | inactive | inactive
2 | O=C1c2cccc3cccc(c23)C(=O)N1CCN1CCN(C(=S)Nc2ccc(Cl)cc2)CC1 | inactive | inactive | > 64 | inactive | inactive | inactive | > 64 | inactive | inactive
3 | O=C(CN1C(=O)c2cccc3cccc(c23)C1=O)N1CCC(NC(=S)NC23CC4CC(CC(C4)C2)C3)CC1 | inactive | inactive | 4 (≈ 7.54 µM) | inactive | inactive | inactive | 32 (≈ 60.3 µM) | inactive | inactive
4 | COc1ccc(NC(=S)N2CCN(C(=O)CCN3C(=O)c4cccc5cccc(c45)C3=O)CC2)cc1 | inactive | inactive | > 64 | inactive | inactive | inactive | 8 (≈ 15.9 µM) | inactive | inactive
5 | O=C1c2cccc3cccc(c23)C(=O)N1CCN1CCN(C(=S)Nc2cccc(Cl)c2)CC1 | inactive | inactive | > 64 | inactive | inactive | inactive | > 64 | inactive | inactive
6 | COc1ccc(NC(=S)N2CCN(CCN3C(=O)c4cccc5cccc(c45)C3=O)CC2)cc1 | inactive | inactive | > 64 | inactive | inactive | inactive | > 64 | inactive | inactive
7 | O=C1c2cccc3cccc(c23)C(=O)N1CCN1CCN(C(=S)Nc2ccccc2Cl)CC1 | inactive | inactive | > 64 | inactive | inactive | inactive | > 64 | inactive | inactive
